From ChEMBL document CHEMBL3272319, “Alkyl streptozotocin analogues with improved biological activities” (J Med Chem, 1976)

Tested on: Mus musculus
Assay: Toxicity in ICR mouse allografted with mouse S180A assessed as mortality at 50 mg/kg, ip qd for 5 days
Format: organism-based
Design: dose 50 mg/kg, route intraperitoneal
Settings: in vivo, 120 h
In short: (§1)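 Ascites Sarcoma 180 (1 × 10^7 cells) implanted into ICR mice, six per group; compound in saline ip once daily days 1-5; sacrifice on day 7; total packed cell volume (ascites volume × PCV) compared with controls as T/C %; mortality recorded.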
With `CCCCO[C@H]1O[C@H](CO)[C@@H](O)[C@H](O)[C@H]1NC(=O)N(CCCC)N=O` the Activity was “Non-toxic”. For `CCO[C@@H]1O[C@H](CO)[C@@H](O)[C@H](O)[C@H]1NC(=O)N(CC)N=O`, the Activity was “Non-toxic”. For `CCO[C@H]1O[C@H](CO)[C@@H](O)[C@H](O)[C@H]1NC(=O)N(CC)N=O`, the Activity was “Non-toxic”. For `CCCN(N=O)C(=O)N[C@H]1[C@H](OC)O[C@H](CO)[C@@H](O)[C@@H]1O`, the Activity was “Non-toxic”.

Tested on: not listed separately
Assay: Ratio of compound LD50 to streptozotocin LD50 for JCL-ICR mouse
Format: ADME, organism-based
Settings: in vivo
Compound `CCCO[C@H]1O[C@H](CO)[C@@H](O)[C@H](O)[C@H]1NC(=O)N(C)N=O` has a selectivity ratio of 2. Work on `CCCCO[C@H]1O[C@H](CO)[C@@H](O)[C@H](O)[C@H]1NC(=O)N(CCCC)N=O` yielded a selectivity ratio of 2. For `CCCCO[C@@H]1O[C@H](CO)[C@@H](O)[C@H](O)[C@H]1NC(=O)N(C)N=O`, the selectivity ratio was 2.

Tested on: Ehrlich
Assay: Antitumor activity against mouse EAC allografted in ICR mouse assessed as tumor growth at 125 mg/kg, ip qd for 5 days measured on day 7 relative to control
Format: functional
Settings: route intraperitoneal
In short: (§2)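 Ehrlich ascites carcinoma (1 × 10^7 cells) implanted into ICR mice, six per group. Drug in saline ip, qd days 1–5. Mice killed day 7. Total packed cell volume = ascites volume × % packed cell volume; T/C % = TPCV treated/control × 100. Activity graded from T/C.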
In the case of `CCCO[C@H]1O[C@H](CO)[C@@H](O)[C@H](O)[C@H]1NC(=O)N(C)N=O`, the T/C is reported as 37%. `CCCCO[C@H]1O[C@H](CO)[C@@H](O)[C@H](O)[C@H]1NC(=O)N(CCCC)N=O` gave a T/C of 53%. With `CCO[C@H]1O[C@H](CO)[C@@H](O)[C@H](O)[C@H]1NC(=O)N(CC)N=O` the T/C was 60%. For `CCCN(N=O)C(=O)N[C@H]1[C@H](OC)O[C@H](CO)[C@@H](O)[C@@H]1O`, the T/C was 72%.

Tested on: Ehrlich
Assay: Antitumor activity against mouse EAC allografted in ICR mouse assessed as tumor growth at 150 mg/kg, ip qd for 5 days measured on day 7 relative to control
Format: functional
Settings: route intraperitoneal
In short: as §2
In the case of `CCCCO[C@@H]1O[C@H](CO)[C@@H](O)[C@H](O)[C@H]1NC(=O)N(C)N=O`, the T/C is reported as 4%.

Tested on: L1210
Assay: Antitumor activity against mouse L1210 cells allografted in BDF1 mouse assessed as increase in host lifespan at 100 mg/kg, ip qd for 5 days relative to control
Format: functional
Settings: 120 h, route intraperitoneal
In short: (§3)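 L1210 (1 × 10^5 cells) implanted into BDF1 mice, six per group; compound in saline ip once daily days 1-5; effect read as % increase in life span, ILS = [(treated life span/control life span) − 1] × 100.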
Work on `CCO[C@@H]1O[C@H](CO)[C@@H](O)[C@H](O)[C@H]1NC(=O)N(CC)N=O` yielded an ILS at 100 mg/kg of 10%. `CCO[C@H]1O[C@H](CO)[C@@H](O)[C@H](O)[C@H]1NC(=O)N(CC)N=O` showed an ILS at 100 mg/kg of 14%. For `CCCN(N=O)C(=O)N[C@H]1[C@H](OC)O[C@H](CO)[C@@H](O)[C@@H]1O`, the ILS at 100 mg/kg was 7%.

Tested on: Mus musculus
Assay: Toxicity in BDF1 mouse allografted with mouse L1210 cells assessed as mortality at 50 mg/kg, ip qd for 5 days
Format: organism-based
Design: dose 50 mg/kg, route intraperitoneal
Settings: in vivo, 120 h
In short: as §3
For `CCCO[C@H]1O[C@H](CO)[C@@H](O)[C@H](O)[C@H]1NC(=O)N(C)N=O`, the Activity was “Non-toxic”. With `CCCCO[C@@H]1O[C@H](CO)[C@@H](O)[C@H](O)[C@H]1NC(=O)N(C)N=O` the Activity was “Non-toxic”.

Tested on: not listed separately
Assay: Antitumor activity against mouse S180A allografted in ICR mouse assessed as tumor growth at 50 mg/kg, ip qd for 5 days measured on day 7 relative to control
Format: functional
Settings: route intraperitoneal
In short: (§4)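 Ascites Sarcoma 180 (1 × 10^7 cells) implanted into ICR mice, six animals per group. Five daily ip injections in saline (days 1–5). Sacrificed day 7. T/C % computed from total packed cell volume (ascites volume × PCV) vs controls. Grades: 100-66 = -, 65-41 = +, 40-11 = ++, 10-0 = +++.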
Work on `CCCCO[C@H]1O[C@H](CO)[C@@H](O)[C@H](O)[C@H]1NC(=O)N(CCCC)N=O` yielded a T/C of 80%. `CCO[C@@H]1O[C@H](CO)[C@@H](O)[C@H](O)[C@H]1NC(=O)N(CC)N=O` showed a T/C of 59%. For `CCO[C@H]1O[C@H](CO)[C@@H](O)[C@H](O)[C@H]1NC(=O)N(CC)N=O`, the T/C was 63%. For `CCCN(N=O)C(=O)N[C@H]1[C@H](OC)O[C@H](CO)[C@@H](O)[C@@H]1O`, the T/C was 69%.

Tested on: Mus musculus
Assay: Toxicity in BDF1 mouse allografted with mouse L1210 cells assessed as mortality at 100 mg/kg, ip qd for 5 days
Format: organism-based
Design: dose 100 mg/kg, route intraperitoneal
Settings: in vivo, 120 h
In short: as §3
For `CCO[C@@H]1O[C@H](CO)[C@@H](O)[C@H](O)[C@H]1NC(=O)N(CC)N=O`, the Activity was “Non-toxic”. With `CCO[C@H]1O[C@H](CO)[C@@H](O)[C@H](O)[C@H]1NC(=O)N(CC)N=O` the Activity was “Non-toxic”. For `CCCN(N=O)C(=O)N[C@H]1[C@H](OC)O[C@H](CO)[C@@H](O)[C@@H]1O`, the Activity was “Non-toxic”.

Tested on: L1210
Assay: Antitumor activity against mouse L1210 cells allografted in BDF1 mouse assessed as increase in host lifespan at 50 mg/kg, ip qd for 5 days relative to control
Format: functional
Settings: 120 h, route intraperitoneal
In short: as §3
`CCCO[C@H]1O[C@H](CO)[C@@H](O)[C@H](O)[C@H]1NC(=O)N(C)N=O` showed an ILS at 50 mg/kg of 29%. Work on `CCCCO[C@@H]1O[C@H](CO)[C@@H](O)[C@H](O)[C@H]1NC(=O)N(C)N=O` yielded an ILS at 50 mg/kg of 33%.

Tested on: Mus musculus
Assay: Toxicity in ICR mouse allografted with mouse S180A assessed as mortality at 25 mg/kg, ip qd for 5 days
Format: organism-based
Design: dose 25 mg/kg, route intraperitoneal
Settings: in vivo, 120 h
In short: as §1
In the case of `CCCO[C@H]1O[C@H](CO)[C@@H](O)[C@H](O)[C@H]1NC(=O)N(C)N=O`, the Activity is reported as “Non-toxic”. With `CCCCO[C@@H]1O[C@H](CO)[C@@H](O)[C@H](O)[C@H]1NC(=O)N(C)N=O` the Activity was “Non-toxic”.

Tested on: Mus musculus
Assay: Toxicity in ICR mouse allografted with mouse EAC assessed as mortality at 125 mg/kg, ip qd for 5 days
Format: organism-based
Design: dose 125 mg/kg, route intraperitoneal
Settings: in vivo, 120 h
In short: (§5)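 Ehrlich ascites carcinoma (1 × 10^7 cells) implanted into ICR mice, six per group; compound ip daily for 5 days; mice sacrificed day 7; tumour burden as total packed cell volume (ascites volume × PCV), T/C % vs controls; mortality recorded.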
For `CCCO[C@H]1O[C@H](CO)[C@@H](O)[C@H](O)[C@H]1NC(=O)N(C)N=O`, the Activity was “Non-toxic”. In the case of `CCCCO[C@H]1O[C@H](CO)[C@@H](O)[C@H](O)[C@H]1NC(=O)N(CCCC)N=O`, the Activity is reported as “Non-toxic”. With `CCO[C@H]1O[C@H](CO)[C@@H](O)[C@H](O)[C@H]1NC(=O)N(CC)N=O` the Activity was “Non-toxic”. In the case of `CCCN(N=O)C(=O)N[C@H]1[C@H](OC)O[C@H](CO)[C@@H](O)[C@@H]1O`, the Activity is reported as “Non-toxic”.

Tested on: Mus musculus
Assay: Ratio of compound LD10 to streptozotocin LD10 for JCL-ICR mouse
Format: ADME, organism-based
Settings: in vivo
For `CCCO[C@H]1O[C@H](CO)[C@@H](O)[C@H](O)[C@H]1NC(=O)N(C)N=O`, the Ratio was 2. `CCCCO[C@H]1O[C@H](CO)[C@@H](O)[C@H](O)[C@H]1NC(=O)N(CCCC)N=O` gave a Ratio of 2. For `CCCCO[C@@H]1O[C@H](CO)[C@@H](O)[C@H](O)[C@H]1NC(=O)N(C)N=O`, the Ratio was 2.

Tested on: not listed separately
Assay: Antitumor activity against mouse S180A allografted in ICR mouse assessed as tumor growth at 25 mg/kg, ip qd for 5 days measured on day 7 relative to control
Format: functional
Settings: route intraperitoneal
In short: as §4
Work on `CCCO[C@H]1O[C@H](CO)[C@@H](O)[C@H](O)[C@H]1NC(=O)N(C)N=O` yielded a T/C of 32%. In the case of `CCCCO[C@@H]1O[C@H](CO)[C@@H](O)[C@H](O)[C@H]1NC(=O)N(C)N=O`, the T/C is reported as 40%.

Tested on: Rattus norvegicus
Assay: Diabetogenic activity in iv dosed Wistar rat assessed as increase in blood sugar level administered as single dose by glucose oxidase method
Format: ADME, organism-based
Settings: in vivo
In short: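 Male Wistar rats, about 200 g, five per group, fasted 16 h. Single iv dose into the femoral vein in physiological saline, equimolar across compounds. Caudal-vein blood sampled at set times over 24 h. Sugar measured by glucose oxidase.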
For `CCCO[C@H]1O[C@H](CO)[C@@H](O)[C@H](O)[C@H]1NC(=O)N(C)N=O`, the Activity was “Non-toxic”. With `CCCCO[C@H]1O[C@H](CO)[C@@H](O)[C@H](O)[C@H]1NC(=O)N(CCCC)N=O` the Activity was “Non-toxic”. In the case of `CCO[C@@H]1O[C@H](CO)[C@@H](O)[C@H](O)[C@H]1NC(=O)N(CC)N=O`, the Activity is reported as “Non-toxic”. For `CCCCO[C@@H]1O[C@H](CO)[C@@H](O)[C@H](O)[C@H]1NC(=O)N(C)N=O`, the Activity was “Non-toxic”. For `CCO[C@H]1O[C@H](CO)[C@@H](O)[C@H](O)[C@H]1NC(=O)N(CC)N=O`, the Activity was “Non-toxic”. For `CCCN(N=O)C(=O)N[C@H]1[C@H](OC)O[C@H](CO)[C@@H](O)[C@@H]1O`, the Activity was “Non-toxic”.

Tested on: Mus musculus
Assay: Toxicity in ICR mouse allografted with mouse EAC assessed as mortality at 150 mg/kg, ip qd for 5 days
Format: organism-based
Design: dose 150 mg/kg, route intraperitoneal
Settings: in vivo, 120 h
In short: as §5
With `CCCCO[C@@H]1O[C@H](CO)[C@@H](O)[C@H](O)[C@H]1NC(=O)N(C)N=O` the Activity was “Non-toxic”.

Tested on: Mus musculus
Assay: (§6) Acute toxicity in ip dosed JCL-ICR mouse assessed as animal death
Format: organism-based
Settings: in vivo
In short: (§7)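 Groups of ten female JCL-ICR mice given single ip dose in physiological saline; deaths followed over 7 days; LD50 (and LD10) derived by Litchfield–Wilcoxon method.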
Compound `CCCO[C@H]1O[C@H](CO)[C@@H](O)[C@H](O)[C@H]1NC(=O)N(C)N=O` has an LD10 of 1020 mg/kg. For `CCCCO[C@H]1O[C@H](CO)[C@@H](O)[C@H](O)[C@H]1NC(=O)N(CCCC)N=O`, the LD10 was 410 mg/kg. `CCCCO[C@@H]1O[C@H](CO)[C@@H](O)[C@H](O)[C@H]1NC(=O)N(C)N=O` showed an LD10 of 1100 mg/kg.

Tested on: not listed separately
Assay: as §6
Format: organism-based
Settings: JCL-ICR, in vivo
In short: as §7
`CCCO[C@H]1O[C@H](CO)[C@@H](O)[C@H](O)[C@H]1NC(=O)N(C)N=O` showed an LD50 of 1470 mg/kg. `CCCCO[C@H]1O[C@H](CO)[C@@H](O)[C@H](O)[C@H]1NC(=O)N(CCCC)N=O` gave an LD50 of 660 mg/kg. `CCCCO[C@@H]1O[C@H](CO)[C@@H](O)[C@H](O)[C@H]1NC(=O)N(C)N=O` gave an LD50 of 1580 mg/kg.
